Laboratory results published in ChEMBL document CHEMBL4325922, “Restoring Let-7 microRNA Biogenesis Using a Small-Molecule Inhibitor of the Protein-RNA Interaction” (ACS Med Chem Lett, 2018).
The source made the active and inactive calls. No cut-off for these calls is given here.

What was measured:
[1] = biological target: Heterogeneous nuclear ribonucleoprotein A1 (Homo sapiens) (UniProt P09651); assay: Inhibition of biotinylated-preE-let-7g binding to hnRNPA1 in human JAR cells by pull down assay; type: cell-based
How it was run: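 5′-Biotinylated preE-let-7g is immobilized on streptavidin beads and incubated with proteome from JAR human choriocarcinoma cells, which express Lin28a and Lin28b. Test compound is present during binding, and target engagement is judged by the proteins pulled down.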

[2] = biological target: Endoribonuclease Dicer (Homo sapiens) (UniProt Q9UPY3); assay: Inhibition of recombinant FLAG-tagged human dicer expressed in HEK293 cells assessed as reduction in pre-let-7g microRNA maturation at 5 to 10 uM after 40 mins by SYBR green2 dye based fluorescence assay; type: cell-based
[3] = biological target: T1, Protein lin-28 homolog A (Homo sapiens) (UniProt Q9H9Z2); assay: Inhibition of Lin28a in human PA1 cells assessed as reduction in Ras expression at 10 uM after 24 hrs by Western blot analysis; type: cell-based
T1 sequence (whole entry): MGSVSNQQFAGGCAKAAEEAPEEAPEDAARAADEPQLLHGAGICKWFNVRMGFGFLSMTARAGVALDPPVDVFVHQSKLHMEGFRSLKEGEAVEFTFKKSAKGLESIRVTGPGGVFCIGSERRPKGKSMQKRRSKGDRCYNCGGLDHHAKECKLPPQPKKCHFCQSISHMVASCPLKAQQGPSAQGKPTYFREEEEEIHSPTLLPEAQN
How it was run: (§1)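 Endogenous let-7 target proteins (HMGA2, IMP1, Ras, Lin28a) detected by Western blot in JAR or PA-1 cells after 24 h compound treatment.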

JAR [4] = assay: Effect on miR-98 level in human JAR cells at 5 to 10 uM after 20 hrs by TRIzol dye based qRT-PCR analysis; type: functional, cell-based
How it was run: (§2)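 JAR cells (express Lin28a and Lin28b) exposed to compound for 20 h; miRNA levels quantified with U6 snRNA as endogenous control; three or more biological replicates, standard deviation, paired two-tailed t test.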

[5] = biological target: T1, Protein lin-28 homolog A (Homo sapiens); assay: Inhibition of Lin28a in human PA1 cells assessed as reduction in Lin28 expression at 10 uM after 24 hrs by Western blot analysis; type: cell-based; how it was run: as §1
[6] = biological target: T2, Protein lin-28 homolog A/B (Homo sapiens) (UniProt Q6ZN17+Q9H9Z2); assay: Inhibition of Lin28a/Lin28b in human JAR cells assessed as reduction in IMP1 expression at 5 to 10 uM after 24 hrs by Western blot analysis; type: cell-based; how it was run: as §1
JAR [7] = assay: Increase in mature let-7g level in Lin28a/b knockdown human JAR cells at 10 uM after 20 hrs by qRT-PCR analysis; type: functional, cell-based
How it was run: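 Lin28 knocked-down JAR cells treated for 20 h; let-7 levels measured against U6 snRNA endogenous control; 2 biological replicates.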

[8] = biological target: T2, Protein lin-28 homolog A/B (Homo sapiens); assay: Inhibition of Lin28a/Lin28b in human paclitaxel-resistant JAR cells assessed as reduction in MDR1 expression at 10 uM measured after 24 hrs by Western blot analysis
[9] = biological target: T2, Protein lin-28 homolog A/B (Homo sapiens); assay: Inhibition of Lin28a/Lin28b in human JAR cells assessed as increase in mature let-7b level after 20 hrs by TRIzol dye based qRT-PCR analysis; type: cell-based; how it was run: as §2
[10] = biological target: T1, Protein lin-28 homolog A (Homo sapiens); assay: Inhibition of Lin28a in human PA1 cells assessed as increase in mature let-7d level at 10 uM after 20 hrs by TRIzol dye based qRT-PCR analysis; type: cell-based
How it was run: (§3)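 PA-1 ovarian teratocarcinoma cells (express Lin28a) treated for 20 h; let-7 quantified relative to U6 snRNA; 4 biological replicates, standard deviation, paired two-tailed t test.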

[11] = biological target: T2, Protein lin-28 homolog A/B (Homo sapiens); assay: Inhibition of Lin28a/Lin28b in human JAR cells assessed as increase in mature let-7g level after 20 hrs by TRIzol dye based qRT-PCR analysis; type: cell-based; how it was run: as §2
[12] = biological target: T1, Protein lin-28 homolog A (Homo sapiens); assay: Inhibition of Lin28a in human PA1 cells assessed as reduction in HMGA2 expression at 10 uM after 24 hrs by Western blot analysis; type: cell-based; how it was run: as §1
[13] = biological target: T1, Protein lin-28 homolog A (Homo sapiens); assay: Binding affinity to recombinant human N-terminal His6-tagged Lin28a zinc knuckle domain expressed in Escherichia coli Rosetta2 (DE3) pLysS at 0.625 to 10 uM by surface plasmon resonance analysis
[14] = biological target: T2, Protein lin-28 homolog A/B (Homo sapiens); assay: Inhibition of Lin28a/Lin28b in human JAR cells assessed as reduction in Ras expression at 5 to 10 uM after 24 hrs by Western blot analysis; type: cell-based; how it was run: as §1
PA-1 [15] = assay: Increase in mature let-7g level in Lin28a CRISPR-Cas9 knockout human PA1 cells at 10 uM after 20 hrs by qRT-PCR analysis; type: functional, cell-based
How it was run: (§4)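 PA-1 cells with Lin28a fully knocked out by CRISPR/Cas9 editing (clonal lines) treated for 20 h; let-7 levels normalized to U6 snRNA; 2 technical replicates.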

[16] = biological target: T2, Protein lin-28 homolog A/B (Homo sapiens); assay: Inhibition of Lin28a/Lin28b in human JAR cells assessed as increase in mature let-7i level after 20 hrs by TRIzol dye based qRT-PCR analysis; type: cell-based; how it was run: as §2
[17] = biological target: T2, Protein lin-28 homolog A/B (Homo sapiens); assay: Inhibition of Lin28a/Lin28b in human MCF7 cells assessed as reduction in Ras expression at 10 uM after 24 hrs by Western blot analysis; type: cell-based
[18] = biological target: T1, Protein lin-28 homolog A (Homo sapiens); assay: Inhibition of Lin28a in human PA1 cells assessed as increase in mature let-7i level at 10 uM after 20 hrs by TRIzol dye based qRT-PCR analysis; type: cell-based; how it was run: as §3
PA-1 [19] = assay: Increase in mature let-7i level in Lin28a CRISPR-Cas9 knockout human PA1 cells at 10 uM after 20 hrs by qRT-PCR analysis; type: functional, cell-based; how it was run: as §4
[20] = biological target: T2, Protein lin-28 homolog A/B (Homo sapiens); assay: Inhibition of Lin28a/Lin28b in human JAR cells assessed as reduction in Lin28a expression at 5 to 10 uM after 24 hrs by Western blot analysis; type: cell-based; how it was run: as §1
Protein lin-28 homolog A = biological target: T3, Protein lin-28 homolog A (Homo sapiens, UniProt Q9H9Z2); assay: Binding affinity to recombinant human N-terminal His6-tagged Lin28a expressed in Escherichia coli Rosetta2 (DE3) pLysS by surface plasmon resonance analysis
T3 sequence (Q9H9Z2 whole entry): T1 sequence (whole entry)
How it was run: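 Surface plasmon resonance detecting direct binding of analyte to immobilized Lin28a, run at concentrations from 0.31 to 10 μM; binding read as a dose–response curve and Rmax calculated.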

[21] = biological target: T2, Protein lin-28 homolog A/B (Homo sapiens); assay: Inhibition of Lin28a/Lin28b in human paclitaxel-resistant JAR cells assessed as potentiation of paclitaxel induced cytotoxicity at 10 uM pretreated for 30 hrs followed by paclitaxel addition and measured after 72 hrs by WTS assay
How it was run: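 Paclitaxel-resistant JAR persister cells, enriched by cytotoxic paclitaxel exposure and regrowth without drug. Cells pretreated 30 h with compound, then given paclitaxel for 72 h without compound; WST viability used to derive the paclitaxel IC50.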

[22] = biological target: T2, Protein lin-28 homolog A/B (Homo sapiens); assay: Inhibition of Lin28a/Lin28b in human MCF7 cells assessed as reduction in HMGA2 expression at 10 uM after 24 hrs by Western blot analysis; type: cell-based
[23] = biological target: T2, Protein lin-28 homolog A/B (Homo sapiens); assay: Inhibition of Lin28a/Lin28b in human JAR cells assessed as reduction in HMGA2 expression after 20 hrs by dual-luciferase reporter gene assay

T2 sequence (Q6ZN17 whole entry, looked up, one chain of several): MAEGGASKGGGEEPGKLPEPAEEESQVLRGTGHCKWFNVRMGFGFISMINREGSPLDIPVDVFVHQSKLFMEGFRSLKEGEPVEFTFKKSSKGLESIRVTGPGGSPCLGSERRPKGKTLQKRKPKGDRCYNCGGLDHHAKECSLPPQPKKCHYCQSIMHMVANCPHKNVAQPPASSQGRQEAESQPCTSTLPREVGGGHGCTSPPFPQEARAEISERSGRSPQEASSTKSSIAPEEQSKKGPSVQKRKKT
Sequence of Endoribonuclease Dicer (Homo sapiens) (Q9UPY3 whole entry): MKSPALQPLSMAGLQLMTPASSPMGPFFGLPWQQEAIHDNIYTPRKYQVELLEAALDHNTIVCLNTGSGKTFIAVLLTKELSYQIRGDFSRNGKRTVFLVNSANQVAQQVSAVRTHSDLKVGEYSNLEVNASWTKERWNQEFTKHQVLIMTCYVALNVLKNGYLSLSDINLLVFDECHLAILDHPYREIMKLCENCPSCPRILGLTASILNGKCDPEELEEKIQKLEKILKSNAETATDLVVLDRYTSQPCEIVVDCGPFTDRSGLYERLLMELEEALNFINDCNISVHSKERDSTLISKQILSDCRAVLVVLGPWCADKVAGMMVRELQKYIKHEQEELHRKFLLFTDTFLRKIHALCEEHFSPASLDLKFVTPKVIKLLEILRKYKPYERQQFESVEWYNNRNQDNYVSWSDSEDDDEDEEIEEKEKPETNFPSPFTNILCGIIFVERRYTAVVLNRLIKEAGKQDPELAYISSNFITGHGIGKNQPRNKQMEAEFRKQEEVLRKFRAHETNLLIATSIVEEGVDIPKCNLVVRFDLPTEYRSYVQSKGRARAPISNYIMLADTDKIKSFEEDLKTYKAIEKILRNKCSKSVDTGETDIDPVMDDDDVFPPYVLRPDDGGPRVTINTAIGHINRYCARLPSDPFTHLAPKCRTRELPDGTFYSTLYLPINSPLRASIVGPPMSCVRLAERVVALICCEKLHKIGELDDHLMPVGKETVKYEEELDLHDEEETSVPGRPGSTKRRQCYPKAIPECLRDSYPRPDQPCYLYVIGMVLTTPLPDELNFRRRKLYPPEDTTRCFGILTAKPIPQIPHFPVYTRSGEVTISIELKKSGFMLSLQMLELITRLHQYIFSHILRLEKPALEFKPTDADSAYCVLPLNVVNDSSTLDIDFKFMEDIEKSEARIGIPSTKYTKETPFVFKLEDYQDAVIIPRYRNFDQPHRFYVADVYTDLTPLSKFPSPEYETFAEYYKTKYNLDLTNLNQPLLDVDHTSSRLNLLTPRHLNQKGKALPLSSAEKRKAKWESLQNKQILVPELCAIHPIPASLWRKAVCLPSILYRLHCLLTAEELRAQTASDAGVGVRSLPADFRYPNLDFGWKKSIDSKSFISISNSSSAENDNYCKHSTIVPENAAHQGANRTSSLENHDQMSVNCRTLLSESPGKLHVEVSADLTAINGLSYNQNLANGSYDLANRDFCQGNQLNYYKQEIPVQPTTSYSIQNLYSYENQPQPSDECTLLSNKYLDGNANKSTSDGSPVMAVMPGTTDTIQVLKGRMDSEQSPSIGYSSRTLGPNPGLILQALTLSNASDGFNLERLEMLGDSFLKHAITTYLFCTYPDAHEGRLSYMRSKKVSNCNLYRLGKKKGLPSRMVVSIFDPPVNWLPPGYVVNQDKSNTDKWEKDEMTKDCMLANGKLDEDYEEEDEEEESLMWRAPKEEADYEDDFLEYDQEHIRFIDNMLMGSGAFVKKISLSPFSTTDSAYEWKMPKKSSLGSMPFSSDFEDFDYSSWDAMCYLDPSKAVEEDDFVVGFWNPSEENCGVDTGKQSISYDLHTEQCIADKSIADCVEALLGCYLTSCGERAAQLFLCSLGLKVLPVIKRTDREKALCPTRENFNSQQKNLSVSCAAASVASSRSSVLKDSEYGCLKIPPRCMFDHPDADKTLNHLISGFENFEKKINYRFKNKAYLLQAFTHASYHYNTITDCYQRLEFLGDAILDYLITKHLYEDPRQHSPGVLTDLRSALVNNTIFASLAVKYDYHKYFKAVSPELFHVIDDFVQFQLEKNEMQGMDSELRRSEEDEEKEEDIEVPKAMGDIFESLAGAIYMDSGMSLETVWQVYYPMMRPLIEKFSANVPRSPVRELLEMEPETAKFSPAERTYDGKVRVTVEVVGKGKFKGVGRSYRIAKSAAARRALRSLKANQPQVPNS
Sequence of Heterogeneous nuclear ribonucleoprotein A1 (Homo sapiens) (P09651 whole entry): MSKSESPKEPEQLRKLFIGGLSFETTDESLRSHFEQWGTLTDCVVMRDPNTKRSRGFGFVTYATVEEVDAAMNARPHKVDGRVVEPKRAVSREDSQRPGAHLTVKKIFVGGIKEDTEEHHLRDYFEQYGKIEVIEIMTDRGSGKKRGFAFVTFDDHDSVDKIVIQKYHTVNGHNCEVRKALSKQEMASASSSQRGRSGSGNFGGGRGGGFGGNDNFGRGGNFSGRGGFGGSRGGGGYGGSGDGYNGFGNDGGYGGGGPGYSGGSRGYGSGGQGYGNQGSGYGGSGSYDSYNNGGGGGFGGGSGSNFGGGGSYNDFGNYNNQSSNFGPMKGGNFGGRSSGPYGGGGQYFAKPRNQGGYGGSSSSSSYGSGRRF

For `NC(=O)c1c(Nc2ccc(Cl)cc2Cl)[nH]c2c(Cl)ccc(Cl)c2c1=O`, which inhibition [1] is on record?
Its inhibition is “inactive”.

What about the inhibition [2] of the same compound?
The inhibition was “inactive”.

What about the inhibition [3] of the same compound?
Its inhibition is “Active”.

What about the Activity (JAR [4]) of the same compound?
The Activity was “inactive”.

And the inhibition [5]?
Its inhibition is “Active”.

And the inhibition [6]?
Its inhibition is “Active”.

And the Activity (JAR [7])?
The Activity was “inactive”.

What about the inhibition [8] of the same compound?
Its inhibition is “Active”.

And the inhibition [9]?
The inhibition was “Dose-dependent effect”.

And the inhibition [10]?
Its inhibition is “Active”.

And the inhibition [11]?
The inhibition was “Dose-dependent effect”.

And the inhibition [12]?
Its inhibition is “Active”.

What about the Activity [13] of the same compound?
Its Activity is “inactive”.

What about the inhibition [14] of the same compound?
The inhibition was “Active”.

And the Activity (PA-1 [15])?
Its Activity is “inactive”.

And the inhibition [16]?
Its inhibition is “Dose-dependent effect”.

What about the inhibition [17] of the same compound?
Its inhibition is “inactive”.

And the inhibition [18]?
The inhibition was “Active”.

What about the Activity (PA-1 [19]) of the same compound?
The Activity was “inactive”.

What about the inhibition [20] of the same compound?
Its inhibition is “Active”.

And the Kd (Protein lin-28 homolog A)?
The Kd was 5.9 µM.

What about the inhibition [21] of the same compound?
Its inhibition is “Active”.

And the inhibition [22]?
The inhibition was “inactive”.

What about the inhibition [23] of the same compound?
The inhibition was “Dose-dependent effect”.
